Results on 2 compounds are retold here after ChEMBL document CHEMBL2424580, “Radiosynthesis of N-(4-chloro-3-[(11)C]methoxyphenyl)-2-picolinamide ([(11)C]ML128) as a PET radiotracer for metabotropic glutamate receptor subtype 4 (mGlu4)” (Bioorg Med Chem, 2013).

Series [1] has as its target Metabotropic glutamate receptor 5 (Homo sapiens) (UniProt P41594). In words: Agonist activity at mGlu5a receptor (unknown origin) expressed in CHO cells assessed as induction of inositol phosphate accumulation at 10 uM after 45 mins by liquid scintillation counting analysis relative to control. It counts as functional, cell-based. In a few lines: (§1)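 Stably transfected CHO cells grown to confluency (3–4 days), then labelled overnight with myo-[3H]inositol in glutamine-free medium. Compound at 10 μM, 45 min at 37°C, in Locke's buffer pH 7.4 with 20 mM LiCl. IPs extracted with 0.1 M HCl, separated by anion exchange, counted by liquid scintillation. Result given as % of maximal agonist activity. Duplicates in two experiments on different passages.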

Series [2] deals with Metabotropic glutamate receptor 8 (Homo sapiens) (UniProt O00222). The experiment in a line: Antagonist activity at mGlu8 receptor (unknown origin) expressed in CHO cells assessed as inhibition of glutamate-induced inositol phosphate accumulation at 10 uM after 45 mins by liquid scintillation counting analysis relative to control. It counts as functional, cell-based.
Metabotropic glutamate receptor 8 (Homo sapiens), sequence (O00222 whole entry): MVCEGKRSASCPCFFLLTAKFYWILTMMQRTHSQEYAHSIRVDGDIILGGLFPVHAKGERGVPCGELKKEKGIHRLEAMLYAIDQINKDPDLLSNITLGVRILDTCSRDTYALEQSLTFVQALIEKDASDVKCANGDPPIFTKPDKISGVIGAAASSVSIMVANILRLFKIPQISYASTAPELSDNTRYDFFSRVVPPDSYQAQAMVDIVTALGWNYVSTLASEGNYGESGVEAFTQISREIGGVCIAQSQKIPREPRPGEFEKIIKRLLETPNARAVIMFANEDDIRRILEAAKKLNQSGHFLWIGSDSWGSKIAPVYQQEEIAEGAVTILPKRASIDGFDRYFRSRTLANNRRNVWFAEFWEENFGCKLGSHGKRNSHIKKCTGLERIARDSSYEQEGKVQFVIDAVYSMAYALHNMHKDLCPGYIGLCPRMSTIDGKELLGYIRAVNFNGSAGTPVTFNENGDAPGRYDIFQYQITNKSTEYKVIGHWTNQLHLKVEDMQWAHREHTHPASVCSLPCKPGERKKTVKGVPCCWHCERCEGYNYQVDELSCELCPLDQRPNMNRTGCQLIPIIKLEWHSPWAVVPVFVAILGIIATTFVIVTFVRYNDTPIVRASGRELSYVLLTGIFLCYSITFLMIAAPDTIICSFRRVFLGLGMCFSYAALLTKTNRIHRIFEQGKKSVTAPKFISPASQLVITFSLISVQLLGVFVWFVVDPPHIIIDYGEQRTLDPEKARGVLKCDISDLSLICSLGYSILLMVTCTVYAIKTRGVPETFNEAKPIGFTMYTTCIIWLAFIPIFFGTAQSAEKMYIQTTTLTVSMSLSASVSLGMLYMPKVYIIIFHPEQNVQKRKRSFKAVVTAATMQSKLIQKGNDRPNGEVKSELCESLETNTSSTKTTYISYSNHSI
The target is the same in series [3]. The experiment in a line: Agonist activity at mGlu8 receptor (unknown origin) expressed in CHO cells assessed as induction of inositol phosphate accumulation at 10 uM after 45 mins by liquid scintillation counting analysis relative to control. It counts as functional, cell-based. The gist of the method:
as §1

Series [4] has as its target Metabotropic glutamate receptor 5 (Homo sapiens) (UniProt P41594). In words: Antagonist activity at mGlu5a receptor (unknown origin) expressed in CHO cells assessed as inhibition of glutamate-induced inositol phosphate accumulation at 10 uM after 45 mins by liquid scintillation counting analysis relative to control. It counts as functional, cell-based.
Series [5] is described as follows: Reduction in drug uptake in Sprague-Dawley rat whole brain at 24.1 MBq, iv after 2 to 15 mins by PET analysis in presence of mGlu4 blocker N-(3-(Difluoromethoxy)phenyl)-2-picolinamide hydrochloride salt. The class given is ADME, organism-based. The settings on record: in vivo. The gist of the method:
(§2)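 Rats were pretreated with the mGlu4 blocker (10 mg/kg i.p., in 10% ethanol/10% Tween-20 in water) 30 min before i.v. radioligand. Anesthetized rats were imaged by 60-min dynamic PET with CT attenuation correction and MLEM reconstruction. Uptake at 2–15 min was compared with control scans, and percent change was calculated per brain region.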

Series [6] concerns Hippocampus. The experiment in a line: Reduction in drug uptake in Sprague-Dawley rat hippocampus at 24.1 MBq, iv after 2 to 15 mins by PET analysis in presence of mGlu4 blocker N-(3-(Difluoromethoxy)phenyl)-2-picolinamide hydrochloride salt. It counts as ADME, organism-based. The settings on record: in vivo. In a few lines: as §2
Series [7] can be described thus: Reduction in drug uptake in Sprague-Dawley rat whole brain at 24.1 MBq, iv after 2 to 15 mins by PET analysis in presence of mGlu5 blocker MTEP hydrochloride. The class given is ADME, organism-based. As to conditions: in vivo; call rule not given here. In a few lines:
(§3)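 MTEP·HCl (5 mg/kg, in sterile water) was injected into the tail vein 2 min before i.v. radioligand. Anesthetized rats were imaged by 60-min dynamic PET with CT attenuation correction and MLEM reconstruction. Uptake at 2–15 min was compared with control scans, and percent change was calculated per brain region.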

Series [8] deals with Hippocampus. In words: Drug uptake in Sprague-Dawley rat hippocampus at 24.1 MBq, iv measured within 20 mins by PET analysis. It counts as ADME, organism-based. The settings on record: in vivo. In a few lines: (§4)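 Male Sprague Dawley rats (300–500 g) under isoflurane/nitrous oxide anesthesia, with radioligand given via tail-vein catheter in 10% ethanol/saline. Dynamic small-animal PET ran for 60 min from injection (frames 18×10″, 14×30″, 20×60″, 10×180″), followed by CT for anatomy and attenuation. Data were corrected for uniformity, scatter and attenuation and reconstructed by MLEM (30 iterations) to give regional time-activity curves.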

The nature of series [9]: Drug uptake in Sprague-Dawley rat olfactory bulb at 24.1 MBq, iv measured for 1 to 3 mins by PET analysis. The class given is ADME, organism-based. The settings on record: in vivo. In a few lines: as §4
In the next series the test system is Brain. In words: Biodistribution in Sprague-Dawley rat brain at 27.4 to 48.1 MBq after 1 to 40 mins by gamma counting analysis. As to conditions: in vivo. It counts as ADME, organism-based. The gist of the method:
(§5)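 Male Sprague Dawley rats (300–500 g) given the radioligand i.v. (27.4–48.1 MBq/animal) in 10% ethanol/saline. Three rats were sacrificed at each of 1, 5, 10, 20 and 40 min. Harvested tissues were weighed and gamma-counted. Counts were corrected for decay and injected activity and expressed as %ID/g tissue.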

A short description of series [10]: Drug uptake in Sprague-Dawley rat olfactory bulb at 24.1 MBq, iv measured within 20 mins by PET analysis. The class given is ADME, organism-based. As to conditions: in vivo. In a few lines: as §4
For the next series, the system named is Lung. In words: Biodistribution in Sprague-Dawley rat lung at 27.4 to 48.1 MBq after 1 to 40 mins by gamma counting analysis. It counts as ADME, organism-based. The settings on record: in vivo. In a few lines:
as §5

Series [11] relates to Cerebellum. In words: Reduction in drug uptake in Sprague-Dawley rat cerebellum at 24.1 MBq, iv after 2 to 15 mins by PET analysis in presence of mGlu4 blocker N-(3-(Difluoromethoxy)phenyl)-2-picolinamide hydrochloride salt. The settings on record: in vivo. It counts as ADME, organism-based. In a few lines:
as §2

In series [12] the test system is Thalamus. In words: Drug uptake in Sprague-Dawley rat thalamus at 24.1 MBq, iv measured for 1 to 3 mins by PET analysis. It counts as ADME, organism-based. The settings on record: in vivo. The gist of the method:
as §4

Series [13] deals with Striatum. The experiment in a line: Drug uptake in Sprague-Dawley rat striatum at 24.1 MBq, iv measured within 20 mins by PET analysis. It counts as ADME, organism-based. The settings on record: in vivo. The gist of the method:
as §4

Series [14] deals with Striatum. The experiment in a line: Drug uptake in Sprague-Dawley rat striatum at 24.1 MBq, iv measured for 1 to 3 mins by PET analysis. As to conditions: in vivo. It counts as ADME, organism-based. The gist of the method:
as §4

The subject of series [15] is Hippocampus. The experiment in a line: Reduction in drug uptake in Sprague-Dawley rat hippocampus at 24.1 MBq, iv after 2 to 15 mins by PET analysis in presence of mGlu5 blocker MTEP hydrochloride. The class given is ADME, organism-based. As to conditions: in vivo. The gist of the method: as §3
Another series concerns Liver. The experiment in a line: Biodistribution in Sprague-Dawley rat liver at 27.4 to 48.1 MBq after 1 to 40 mins by gamma counting analysis. It counts as ADME, organism-based. As to conditions: in vivo. The gist of the method:
as §5

The next series has as its system Heart. In words: Biodistribution in Sprague-Dawley rat heart at 27.4 to 48.1 MBq after 1 to 40 mins by gamma counting analysis. It counts as ADME, organism-based. As to conditions: in vivo. In a few lines: as §5
Series [16] has as its system Striatum. In words: Reduction in drug uptake in Sprague-Dawley rat striatum at 24.1 MBq, iv after 2 to 15 mins by PET analysis in presence of mGlu5 blocker MTEP hydrochloride. The class given is ADME, organism-based. The settings on record: in vivo. In a few lines: as §3
For series [17], the system named is Hippocampus. In words: Drug uptake in Sprague-Dawley rat hippocampus at 24.1 MBq, iv measured for 1 to 3 mins by PET analysis. It counts as ADME, organism-based. As to conditions: in vivo. In a few lines: as §4
Series [18] can be described thus: Octanol-PBS buffer partition coefficient, log D of the compound at pH 7.4 by gamma counting analysis. The class given is physicochemical. The gist of the method:
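Radiotracer was partitioned between PBS and octanol by vortexing 2 min, then centrifuging at >8000 rpm for 2 min. Octanol was serially re-extracted into fresh PBS across six tube sets. Phases were gamma-counted with decay correction. logD = log(octanol activity × 10 / PBS activity).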

In series [19] the test system is Thalamus. In words: Drug uptake in Sprague-Dawley rat thalamus at 24.1 MBq, iv measured within 20 mins by PET analysis. As to conditions: in vivo. It counts as ADME, organism-based. The gist of the method:
as §4

Series [20] in a line: Metabolic stability in Sprague-Dawley rat plasma assessed as intact compound level at 24.1 MBq, iv after 50 mins by gamma counting analysis. It counts as ADME, organism-based. As to conditions: read-out: Stability.
Series [21] deals with Striatum. The experiment in a line: Reduction in drug uptake in Sprague-Dawley rat striatum at 24.1 MBq, iv after 2 to 15 mins by PET analysis in presence of mGlu4 blocker N-(3-(Difluoromethoxy)phenyl)-2-picolinamide hydrochloride salt. The class given is ADME, organism-based. As to conditions: in vivo. The gist of the method: as §2
In a further series the test system is Muscle tissue. In words: Biodistribution in Sprague-Dawley rat muscle at 27.4 to 48.1 MBq after 1 to 40 mins by gamma counting analysis. The class given is ADME, organism-based. As to conditions: in vivo. The gist of the method: as §5
In a further series the test system is Kidney. The experiment in a line: Biodistribution in Sprague-Dawley rat kidney at 27.4 to 48.1 MBq after 1 to 40 mins by gamma counting analysis. The class given is ADME, organism-based. The settings on record: in vivo. The gist of the method:
as §5

Series [22] can be described thus: Metabolic stability in Sprague-Dawley rat plasma assessed as intact compound level at 24.1 MBq, iv after 5 mins by gamma counting analysis. It counts as ADME, organism-based. As to conditions: read-out: Stability. The gist of the method:
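Femoral arterial blood was drawn from three rats at 5, 25 and 55 min after i.v. radioligand and centrifuged. Plasma was mixed 1:1 with acetonitrile and centrifuged to remove protein. The supernatant was loaded on a phenyl SPE cartridge and eluted with an acetonitrile–0.1% TFA/water gradient (0–100% acetonitrile) to separate intact tracer.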

Series [23] deals with Cerebellum. In words: Drug uptake in Sprague-Dawley rat cerebellum at 24.1 MBq, iv measured within 20 mins by PET analysis. The class given is ADME, organism-based. As to conditions: in vivo. In a few lines:
as §4

For a further series, the system named is Blood. The experiment in a line: Biodistribution in Sprague-Dawley rat blood at 27.4 to 48.1 MBq after 1 to 40 mins by gamma counting analysis. It counts as ADME, organism-based. As to conditions: in vivo. In a few lines:
as §5

In series [24] the test system is Cerebellum. The experiment in a line: Drug uptake in Sprague-Dawley rat cerebellum at 24.1 MBq, iv measured for 1 to 3 mins by PET analysis. It counts as ADME, organism-based. As to conditions: in vivo. The gist of the method: as §4

A value given as a limit tells only on which side of the number the result lay.

Metabotropic glutamate receptor 5 (Homo sapiens), sequence (P41594 21-1212 limits assumed): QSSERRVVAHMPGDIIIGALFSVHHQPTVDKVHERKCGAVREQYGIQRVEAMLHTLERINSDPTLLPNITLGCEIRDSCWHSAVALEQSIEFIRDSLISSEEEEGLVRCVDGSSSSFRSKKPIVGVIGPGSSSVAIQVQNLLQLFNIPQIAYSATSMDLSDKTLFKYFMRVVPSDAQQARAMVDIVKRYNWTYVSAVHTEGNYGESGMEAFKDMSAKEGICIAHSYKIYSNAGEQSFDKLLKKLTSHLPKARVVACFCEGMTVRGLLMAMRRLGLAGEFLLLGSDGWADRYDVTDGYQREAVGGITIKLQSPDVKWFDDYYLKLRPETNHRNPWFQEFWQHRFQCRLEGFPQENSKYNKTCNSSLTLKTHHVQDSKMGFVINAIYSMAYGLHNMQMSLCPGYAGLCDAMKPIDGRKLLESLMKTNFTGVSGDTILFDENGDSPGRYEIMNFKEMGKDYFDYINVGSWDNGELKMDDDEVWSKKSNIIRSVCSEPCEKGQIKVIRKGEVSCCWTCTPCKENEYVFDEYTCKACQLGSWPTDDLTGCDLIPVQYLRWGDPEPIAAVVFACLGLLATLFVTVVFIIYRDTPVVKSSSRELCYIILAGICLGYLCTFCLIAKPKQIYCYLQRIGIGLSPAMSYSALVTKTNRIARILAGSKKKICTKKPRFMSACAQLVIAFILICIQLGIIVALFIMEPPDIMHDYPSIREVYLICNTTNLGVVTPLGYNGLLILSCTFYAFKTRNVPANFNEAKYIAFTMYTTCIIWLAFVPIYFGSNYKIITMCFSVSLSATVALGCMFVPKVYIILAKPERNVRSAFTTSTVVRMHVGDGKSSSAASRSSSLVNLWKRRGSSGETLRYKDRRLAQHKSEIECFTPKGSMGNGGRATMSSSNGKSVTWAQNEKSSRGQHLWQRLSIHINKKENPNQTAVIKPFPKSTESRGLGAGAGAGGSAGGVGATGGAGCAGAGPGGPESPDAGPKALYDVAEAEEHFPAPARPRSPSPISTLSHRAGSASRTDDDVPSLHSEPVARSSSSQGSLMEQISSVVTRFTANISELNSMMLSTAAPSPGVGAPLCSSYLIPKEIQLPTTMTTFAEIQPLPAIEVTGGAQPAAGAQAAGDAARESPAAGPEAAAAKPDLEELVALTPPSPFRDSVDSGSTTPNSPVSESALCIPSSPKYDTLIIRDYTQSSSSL

On to `COc1cc(NC(=O)c2ccccn2)ccc1Cl`, for which the figures for the Activity in [1] and in [3] were -15% and 13%, respectively. The inhibition in [2] is -5%; in series [4], 51%.
`[11CH3]Oc1cc(NC(=O)c2ccccn2)ccc1Cl`: the Drug uptake entry in [5] was “Active”; with Hippocampus [6] it was “Active”; in series [7], “Active”; in the series on Hippocampus [8], “Not Active”; in [9] it was “Active”; with Brain, less than 1 % ID/g. In addition, the Drug uptake result is recorded as “Not Active” in series [10]; less than 1 % ID/g in the series with Lung; “Active” with Cerebellum [11]; “Active” in the series on Thalamus [12]; “Not Active” in the series with Striatum [13]; “Active” with Striatum [14]. Further, the Drug uptake entry with Hippocampus [15] is given as “Active”; in the series with Liver, more than 1 % ID/g; with Heart, less than 1 % ID/g; with Striatum [16], “Active”; with Hippocampus [17], “Active”; in the series with Thalamus [19], “Not Active”. Also, the Drug uptake result in the series with Striatum [21] is reported as “Active”; with Muscle tissue, less than 1 % ID/g; in the series on Kidney it was more than 1 % ID/g; in the series on Cerebellum [23] it was “Not Active”; in the series on Blood, less than 1 % ID/g; in the series on Cerebellum [24], “Active”. This compound also gave a logD in series [18] of 3.09. In addition, the remaining at 50 min in [20] came to 10%. The remaining at 5 min in series [22] was 30%.
